What was measured:
[1] = Lethality in 50% (LD50) of male and female CF-1 strain mice weighing 16-25g, intraperitoneal administration; assay type: ADME, organism-based; settings: both, CF-1, mouse, in vivo, ip
Procedure, shortened: (§1)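 Four mice per dose level. Drug dissolved in distilled water and suspended in 0.5% carboxymethylcellulose or 0.5% gelatin, with pH adjusted by 1 N HCl or 1 N NaOH where the drug tolerated it. Doses logarithmically spaced, given orally or intraperitoneally. Mice observed 7 days after dosing. LD50 derived by the Bliss method, expressed in mg/kg.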

Rattus norvegicus [2] = assay: Blood sugar lowering (hypoglycemic activity) in the glucose-primed rat at a dose of 100 mg/kg; Decrease in blood sugar level.; assay type: functional
Procedure, shortened: (§2)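 Male Sprague–Dawley rats, 140–150 g, groups of six, fasted 16 h. Each rat got 100 mg glucose s.c. in 0.5 mL isotonic NaCl, then the test agent at once orally as an aqueous carboxymethylcellulose suspension (0.5 mL); controls got vehicle. At 2 h, under light ether, blood was taken by cardiac puncture. Glucose was read by Autoanalyzer (Hoffman method). Values are percent difference from vehicle controls.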

[3] = Dose that produces lethality in 50% (LD50) of male and female carworth farms CF-1 strain mice weighing 16-25 g oral (po) route of administration; assay type: ADME, organism-based; settings: both, CF-1, mouse, in vivo; procedure, shortened: as §1
Rattus norvegicus [4] = assay: Compound was evaluated for the blood sugar lowering (hypoglycemic activity) in the glucose-primed rat at a dose of 100 mg/kg; Increase in blood sugar level; assay type: functional; procedure, shortened: as §2
Rattus norvegicus [5] = assay: Compound was evaluated for the blood sugar lowering (hypoglycemic activity) in the glucose-primed rat at a dose of 100 mg/kg; assay type: functional; procedure, shortened: as §2
Rattus norvegicus [6] = assay: Evaluated in glucose-primed, fasted rat for the percentage reduction in blood glucose level after 2 hr as compared to control groups at a dose of 100 mg of free base / kg body weight administered orally; assay type: functional; procedure, shortened: as §2
Monkey [7] = assay: Evaluated in normal, fasted monkey for the percentage reduction in blood glucose level after 5 hr as compared to pretreatment blood glucose values at a dose of 10 mg of free base / kg body weight administered orally; assay type: functional, Cercopithecidae
Procedure, shortened: (§3)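 Male and female rhesus monkeys (2–3 kg) were food-deprived, with water, for 18 h. Pretreatment blood was taken from the popliteal vein. Dosing was oral by stomach tube, with repeat sampling 5 h post-dose. Results are percent reduction in blood glucose relative to pretreatment values.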

Rattus norvegicus [8] = assay: Evaluated in alloxanized, diabetic rat for the percentage reduction in blood glucose level after 5 hr as compared to pretreatment blood glucose values at a dose of 100 mg of free base / kg body weight administered orally; assay type: functional
Procedure, shortened: (§4)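 Three days later, rats positive for urine glucose (reagent strip) formed groups of six. Tail-vein blood was taken before oral dosing and again at 5 h. Percent reduction is versus pretreatment glucose.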

Cavia porcellus [9] = assay: Evaluated in normal, fasted guinea pig for the percentage reduction in blood glucose level after 5 hr as compared to pretreatment blood glucose values at a dose of 25 mg of free base / kg body weight administered orally; assay type: functional
Procedure, shortened: (§5)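 Male and female Hartley guinea pigs, 450–500 g, were food-deprived (water allowed) 18 h and split by sex into groups of four. A zero-time blood sample was taken by cardiac puncture, then drug was given, and blood was drawn again 5 h later. Percent reduction in blood glucose is relative to pretreatment values.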

[10] = Dose that produces lethality in 50% (LD50) of male and female carworth farms CF-1 strain mice weighing 16-25 g intraperitoneal (ip) route of administration; assay type: ADME, organism-based; settings: both, CF-1, mouse, in vivo; procedure, shortened: as §1
[11] = Lethal dose required to produce 50% lethality in male and female carworth farms CF-1 strain mice weighing 16-25 g administered intraperitoneally; settings: both, CF-1, rat, in vivo, ip
[12] = Lethal dose required to produce 50% lethality in male and female carworth farms CF-1 strain mice weighing 16-25 g administered orally; settings: both, CF-1, in vivo, po
Rattus norvegicus [13] = assay: Compound was evaluated for the blood sugar lowering (hypoglycemic activity ) in the glucose-primed rat at a dose of 50 mg of base/kg; assay type: functional; procedure, shortened: as §2
Rattus norvegicus [14] = assay: Evaluated in alloxanized, diabetic rat for the percentage reduction in blood glucose level as compared to pretreatment blood glucose values at a dose of 200 mg of free base / kg body weight administered orally.; assay type: functional; procedure, shortened: as §4
Rattus norvegicus [15] = assay: Evaluated in glucose-primed, fasted rat for the percentage reduction in blood glucose level after 2 hr as compared to control groups at a dose of 50 mg of free base / kg body weight administered orally; assay type: functional; procedure, shortened: as §2
Monkey [16] = assay: Evaluated in normal, fasted monkey for the percentage reduction in blood glucose level as compared to pretreatment blood glucose values at a dose of 150 mg of free base / kg body weight administered orally; assay type: functional, Cercopithecidae; procedure, shortened: as §3
Rattus norvegicus [17] = assay: Evaluated in glucose-primed, fasted rat for the percentage reduction in blood glucose level after 2 h as compared to control groups at a dose of 25 mg of free base / kg body weight administered orally; assay type: functional; procedure, shortened: as §2
Rattus norvegicus [18] = assay: Evaluated in glucose primed, adrenalectomized rat for the percentage reduction in blood glucose level as compared to pretreatment blood glucose values at a dose of 25 mg of free base / kg body weight administered orally
Rattus norvegicus [19] = assay: Evaluated in alloxanized, diabetic rat for the percentage reduction in blood glucose level as compared to pretreatment blood glucose values at a dose of 100 mg of free base / kg body weight administered orally.; assay type: functional; procedure, shortened: as §4
Cavia porcellus [20] = assay: Evaluated in normal, fasted guinea pig for the percentage reduction in blood glucose level after 5 hr as compared to pretreatment blood glucose values at a dose of 100 mg of free base / kg body weight administered orally; assay type: functional; procedure, shortened: as §5
Rattus norvegicus [21] = assay: Evaluated for the blood sugar lowering (hypoglycemic activity ) in the glucose-primed rat at a dose of 100 mg/kg; assay type: functional; procedure, shortened: as §2

Compound | LD50 [1] [mg/kg] | Change (Rattus norvegicus [2]) [%] | LD50 [3] [mg/kg] | further results
COc1ccc(N/C(=N/c2ccc(OCCN(C(C)C)C(C)C)cc2)c2ccccc2)cc1.Cl | 160 | 33.5 | 687 | –
CC(C)N(CCCOc1ccc(N/C(=N\c2ccc(Cl)cc2)c2ccccc2)cc1)C(C)C.Cl | 187 | 18.3 | 1000 | –
Br.COc1ccc(N/C(=N/c2ccc(OCCCN3CCCC3)cc2)c2ccc(C)cc2)cc1 | 43 | 12.6 | 400 | –
Br.c1ccc(/N=C(\Nc2ccc(OCCN3CCCCC3)cc2)c2ccccc2)cc1 | 142 | – | 467 | Change (Rattus norvegicus [4]): 5.2%
Br.COc1ccc(N/C(=N/c2ccc(OCCCN3CCCC3)cc2)c2ccccc2)cc1 | 108 | 25.7 | 400 | –
CCN(CC)CCOc1ccc(N/C(=N\c2ccccc2)c2ccccc2)cc1.O=C(O)C(=O)O | 100 | 6.8 | 687 | –
CN/C(=N/c1ccc(OCCN(C(C)C)C(C)C)cc1)c1ccccc1 | 112 | – | 500 | Change (Rattus norvegicus [4]): 13.1%
CC(C)N(CCOc1ccc(N/C(=N\Cc2ccccc2)c2ccccc2)cc1)C(C)C.Cl | 187 | – | 450 | Change (Rattus norvegicus [5]): 0%
CC(C)N(CCOc1ccc(N/C(=N\C2CCCCC2)c2ccccc2)cc1)C(C)C | 137 | 9.8 | 373 | –
COc1ccc(/C(=N\c2ccc(OCCN3CCCC3)cc2)Nc2ccccc2)cc1.Cl | – | 14 | – | –
Cc1cccc(/N=C(\Nc2ccc(OCCN(C(C)C)C(C)C)cc2)c2ccccc2)c1C | 360 | 23.2 | 1000 | –
Br.CC(C)N(CCOc1ccc(N/C(=N\c2ccc(F)cc2)c2ccccc2)cc1)C(C)C | 143 | 26 | 630 | –
CCCCN(CCCC)CCOc1ccc(N/C(=N\c2ccccc2)c2ccccc2)cc1.Cl | 160 | 22.5 | 800 | –
Br.c1ccc(CN(CCOc2ccc(N/C(=N\c3ccccc3)c3ccccc3)cc2)Cc2ccccc2)cc1 | – | – | – | Change (Rattus norvegicus [5]): 0%
N=C(N)NC(=N)NCCc1ccccc1 [PHENFORMIN] | – | – | – | Reduction (Rattus norvegicus [6]): 0%; Reduction (Monkey [7]): 50%; Reduction (Rattus norvegicus [8]): 62%; Reduction (Cavia porcellus [9]): 46%
COc1ccc(N/C(=N/c2ccc(OCCCN(C(C)C)C(C)C)cc2)c2ccccc2)cc1.Cl | 108 | 34.1 | 450 | –
Br.c1ccc(/N=C(\Nc2ccc(OCCCN3CCCC3)cc2)c2ccccc2)cc1 | 125 | 23.5 | 543 | –
CC(C)N(CCc1ccc(/C(=N\c2ccccc2)Nc2ccccc2)cc1)C(C)C.Cl | – | 32.4 | 587 | LD50 [10]: 160 mg/kg
CN(CCOc1ccc(N/C(=N\c2ccccc2)c2ccccc2)cc1)c1ccccc1 | 587 | 10.3 | 1000 | –

Compound | LD50 [1] [mg/kg] | Change (Rattus norvegicus [2]) [%] | LD50 [3] [mg/kg] | further results
CC(C)N(CCOc1ccc(N/C(=N\c2ccc(Cl)cc2)c2ccccc2)cc1)C(C)C | 1000 | 31 | 1000 | –
Br.COc1ccc(N/C(=N/c2ccc(OCCN3CCCC3)cc2)c2ccccc2)cc1 | 148 | 35 | 900 | –
CCCCNC(=N)NC(=N)N [BUFORMIN] | – | – | – | LD50 [11]: 140 mg/kg; Reduction (Rattus norvegicus [6]): 0%; LD50 [12]: 500 mg/kg
CC(C)N(CCOc1cccc(N/C(=N\c2ccccc2)c2ccccc2)c1)C(C)C.Cl | 107 | – | 240 | Change (Rattus norvegicus [13]): 28.1%
CC(C)N(CCOc1ccc(N/C(=N\c2ccc(Cl)c(Cl)c2)c2ccccc2)cc1)C(C)C.Cl | 400 | 13.8 | 1000 | –
CC(C)N(CCOc1ccc(N/C(=N\c2ccc(Cl)cc2)c2ccccc2)cc1)C(C)C.Cl | – | 30.9 | – | Reduction (Rattus norvegicus [14]): 28.8%; Reduction (Rattus norvegicus [15]): 23.5%; Reduction (Monkey [16]): 35%; LD50 [11]: 1000 mg/kg; Reduction (Rattus norvegicus [6]): 30.9%; Reduction (Rattus norvegicus [17]): 18.8%; Reduction (Rattus norvegicus [18]): 31.4%; Reduction (Rattus norvegicus [19]): 7.4%; Reduction (Cavia porcellus [20]): 14%; LD50 [12]: 1000 mg/kg
CC(C)N(CCOc1ccc(N/C(=N\c2cccc(C(F)(F)F)c2)c2ccccc2)cc1)C(C)C.Cl | 400 | – | 1000 | Change (Rattus norvegicus [21]): 0%
CCCCN(CCCC)CCCOc1ccc(N/C(=N\c2ccccc2)c2ccccc2)cc1.Cl | 148 | 10.9 | 867 | –
C=CC/N=C(\Nc1ccc(OCCN(C(C)C)C(C)C)cc1)c1ccccc1 | 125 | 15 | 653 | –
Br.CN(C)CCOc1ccc(N/C(=N\c2ccccc2)c2ccccc2)cc1 | 112 | – | 500 | Change (Rattus norvegicus [4]): 13.1%
CC(C)N(CCOc1ccccc1/N=C(/Nc1ccccc1)c1ccccc1)C(C)C.Cl | 253 | 18.3 | 840 | –
Br.CCN/C(=N/c1ccc(OCCN(C(C)C)C(C)C)cc1)c1ccccc1 | 100 | 6.8 | 687 | –
Br.CN(CCOc1ccc(N/C(=N\c2ccccc2)c2ccccc2)cc1)Cc1ccccc1 | 233 | 15.9 | 500 | –
COc1ccc(/C(=N\c2ccc(OCCN(C(C)C)C(C)C)cc2)Nc2ccccc2)cc1.Cl | 140 | 18.5 | 475 | –
CC(C)CN/C(=N/c1ccc(OCCN(C(C)C)C(C)C)cc1)c1ccccc1 | 80 | 22.8 | 360 | –
Cl.c1ccc(/N=C(\Nc2ccc(SCCN3CCCC3)cc2)c2ccccc2)cc1 | 200 | 12.5 | 587 | –
CC(C)N(CCSc1ccc(N/C(=N\c2ccccc2)c2ccccc2)cc1)C(C)C.Cl | 285 | 35.6 | 400 | –
Br.c1ccc(/N=C(\Nc2ccc(OCCN3CCOCC3)cc2)c2ccccc2)cc1 | 400 | – | 715 | Change (Rattus norvegicus [5]): 0%
CC(C)N(CCOc1ccc(N/C(=N\c2ccccc2)c2ccc(Cl)cc2)cc1)C(C)C.Cl | 400 | 3.2 | 1000 | –

— ChEMBL document CHEMBL1122033, “Chemistry and hypoglycemic activity of N-[[(Dialkylamino)alkoxy]phenyl]benzamidines” (J Med Chem, 1982)
